# Measurements reported in ChEMBL document CHEMBL5058577, “EUbOPEN Chemogenomics Library 2 (Multiplex)” (2022).
# Tested on: HEK-293T
# Assay: Multiplex assay against HEK293T
# Format: toxicity, cell-based
# Settings: human
# How it was run: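 Live cells carried four stains from seeding: Hoechst33342, BioTracker Green Microtubule Cytoskeleton Dye, MitoTracker Red and Annexin V Alexa Fluor 680. They were imaged on a CQ1 microscope at 37°C and 5% CO2 after compound addition. Using CellPathfinder machine-learning gating, cells were split into Hoechst high-intensity objects or normal cells, normal cells into healthy, pyknosed or fragmented nuclei, and pyknosed cells into mitotic or apoptotic; tubulin, mitochondrial-mass and membrane-permeability phenotypes are per cents of healthy-nucleus cells.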
# [1] = 12 h, 1 µM, compound concentration 1 uM, replicate 1
# [2] = 12 h, 1 µM, compound concentration 1 uM, replicate 2
# [3] = 12 h, 10 µM, compound concentration 10 uM, replicate 1
# [4] = 12 h, 10 µM, compound concentration 10 uM, replicate 2
# [5] = 24 h, 1 µM, compound concentration 1 uM, replicate 1
# [6] = 24 h, 1 µM, compound concentration 1 uM, replicate 2
# [7] = 24 h, 10 µM, compound concentration 10 uM, replicate 1
# [8] = 24 h, 10 µM, compound concentration 10 uM, replicate 2
# [9] = 48 h, 1 µM, compound concentration 1 uM, replicate 1
# [10] = 48 h, 1 µM, compound concentration 1 uM, replicate 2
# [11] = 48 h, 10 µM, compound concentration 10 uM, replicate 1
# [12] = 48 h, 10 µM, compound concentration 10 uM, replicate 2
smiles,measurement,setting,value
COc1ccccc1N1CCN(C[C@@H](C(=O)NC(C)(C)C)c2ccccc2)CC1.Cl.Cl,Population Apoptotic (%),[1],24%
same,Population Fragmented Nuclei (%),[1],7%
same,Population Healthy Nuclei (%),[1],77%
same,Population Hoechst High Intensity Objects (%),[1],7%
same,Population Membrane Permeable-Phenotype (%),[1],0%
same,Population Mitochondria Different-Phenotype (%),[1],48%
same,Population Mitotic Cells (%),[1],75%
same,Population Normal (%),[1],92%
same,Population Pyknosed Nuclei (%),[1],14%
same,Population Tubulin-Different-Phenotype (%),[1],47%
same,Total Cell Count,[1],434
same,Population Apoptotic (%),[2],42%
same,Population Fragmented Nuclei (%),[2],4%
same,Population Healthy Nuclei (%),[2],76%
same,Population Hoechst High Intensity Objects (%),[2],6%
same,Population Mitochondria Different-Phenotype (%),[2],77%
same,Population Mitotic Cells (%),[2],57%
same,Population Normal (%),[2],93%
same,Population Pyknosed Nuclei (%),[2],19%
same,Population Tubulin-Different-Phenotype (%),[2],35%
same,Total Cell Count,[2],300
same,Population Apoptotic (%),[3],62%
same,Population Fragmented Nuclei (%),[3],7%
same,Population Healthy Nuclei (%),[3],69%
same,Population Hoechst High Intensity Objects (%),[3],7%
same,Population Membrane Permeable-Phenotype (%),[3],0%
same,Population Mitochondria Different-Phenotype (%),[3],88%
same,Population Mitotic Cells (%),[3],37%
same,Population Normal (%),[3],92%
same,Population Pyknosed Nuclei (%),[3],23%
same,Population Tubulin-Different-Phenotype (%),[3],74%
same,Total Cell Count,[3],333
same,Population Apoptotic (%),[4],58%
same,Population Fragmented Nuclei (%),[4],5%
same,Population Hoechst High Intensity Objects (%),[4],16%
same,Population Mitochondria Different-Phenotype (%),[4],79%
same,Population Mitotic Cells (%),[4],41%
same,Population Normal (%),[4],83%
same,Population Pyknosed Nuclei (%),[4],25%
same,Population Tubulin-Different-Phenotype (%),[4],59%
same,Total Cell Count,[4],231
same,Population Apoptotic (%),[5],19%
same,Population Fragmented Nuclei (%),[5],8%
same,Population Healthy Nuclei (%),[5],81%
same,Population Hoechst High Intensity Objects (%),[5],4%
same,Population Membrane Permeable-Phenotype (%),[5],0%
same,Population Mitochondria Different-Phenotype (%),[5],31%
same,Population Mitotic Cells (%),[5],80%
same,Population Normal (%),[5],95%
same,Population Pyknosed Nuclei (%),[5],9%
same,Population Tubulin-Different-Phenotype (%),[5],29%
same,Total Cell Count,[5],563
same,Population Apoptotic (%),[6],34%
same,Population Fragmented Nuclei (%),[6],11%
same,Population Healthy Nuclei (%),[6],76%
same,Population Hoechst High Intensity Objects (%),[6],6%
same,Population Mitochondria Different-Phenotype (%),[6],54%
same,Population Mitotic Cells (%),[6],65%
same,Population Normal (%),[6],93%
same,Population Pyknosed Nuclei (%),[6],11%
same,Population Tubulin-Different-Phenotype (%),[6],28%
same,Total Cell Count,[6],387
same,Population Apoptotic (%),[7],45%
same,Population Fragmented Nuclei (%),[7],8%
same,Population Healthy Nuclei (%),[7],68%
same,Population Hoechst High Intensity Objects (%),[7],7%
same,Population Membrane Permeable-Phenotype (%),[7],0%
same,Population Mitochondria Different-Phenotype (%),[7],77%
same,Population Mitotic Cells (%),[7],54%
same,Population Normal (%),[7],92%
same,Population Pyknosed Nuclei (%),[7],23%
same,Population Tubulin-Different-Phenotype (%),[7],61%
same,Total Cell Count,[7],377
same,Population Apoptotic (%),[8],66%
same,Population Healthy Nuclei (%),[8],76%
same,Population Hoechst High Intensity Objects (%),[8],14%
same,Population Mitochondria Different-Phenotype (%),[8],73%
same,Population Mitotic Cells (%),[8],33%
same,Population Normal (%),[8],85%
same,Population Pyknosed Nuclei (%),[8],15%
same,Population Tubulin-Different-Phenotype (%),[8],48%
same,Total Cell Count,[8],251
same,Population Apoptotic (%),[9],22%
same,Population Fragmented Nuclei (%),[9],13%
same,Population Healthy Nuclei (%),[9],78%
same,Population Hoechst High Intensity Objects (%),[9],2%
same,Population Membrane Permeable-Phenotype (%),[9],1%
same,Population Mitochondria Different-Phenotype (%),[9],19%
same,Population Mitotic Cells (%),[9],77%
same,Population Normal (%),[9],97%
same,Population Pyknosed Nuclei (%),[9],8%
same,Population Tubulin-Different-Phenotype (%),[9],18%
same,Total Cell Count,[9],908
same,Population Apoptotic (%),[10],38%
same,Population Fragmented Nuclei (%),[10],10%
same,Population Healthy Nuclei (%),[10],80%
same,Population Hoechst High Intensity Objects (%),[10],6%
same,Population Membrane Permeable-Phenotype (%),[10],0%
same,Population Mitochondria Different-Phenotype (%),[10],37%
same,Population Mitotic Cells (%),[10],61%
same,Population Normal (%),[10],93%
same,Population Pyknosed Nuclei (%),[10],9%
same,Population Tubulin-Different-Phenotype (%),[10],20%
same,Total Cell Count,[10],480
same,Population Apoptotic (%),[11],50%
same,Population Fragmented Nuclei (%),[11],14%
same,Population Healthy Nuclei (%),[11],72%
same,Population Hoechst High Intensity Objects (%),[11],6%
same,Population Membrane Permeable-Phenotype (%),[11],0%
same,Population Mitochondria Different-Phenotype (%),[11],59%
same,Population Mitotic Cells (%),[11],49%
same,Population Normal (%),[11],93%
same,Population Pyknosed Nuclei (%),[11],13%
same,Population Tubulin-Different-Phenotype (%),[11],44%
same,Total Cell Count,[11],467
same,Population Apoptotic (%),[12],62%
same,Population Fragmented Nuclei (%),[12],10%
same,Population Healthy Nuclei (%),[12],76%
same,Population Hoechst High Intensity Objects (%),[12],5%
same,Population Mitochondria Different-Phenotype (%),[12],58%
same,Population Mitotic Cells (%),[12],37%
same,Population Normal (%),[12],94%
same,Population Tubulin-Different-Phenotype (%),[12],36%
same,Total Cell Count,[12],375
